The source of these data is ChEMBL document CHEMBL3603770, “Synthesis and cytotoxic activities of 2-substituted (25R)-spirostan-1,4,6-triene-3-ones via ring-opening/elimination and 'click' strategy” (Bioorg Med Chem Lett, 2015).

One may read the IC50 as the concentration at which inhibition is half-maximal.

Format in all cases: functional, cell-based
The subject of assay [1] is HeLa. In words: Antiproliferative activity against human HeLa cells incubated for 48 hrs by MTT assay. A digest of the protocol: (§1)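 Human tumour cells exposed to compounds for 48 h at 37 °C; viability read by MTT. Growth inhibition (%) measured in triplicate at 5, 10, 20, 40, 80 and 160 μM; data as mean ± standard deviation. IC50 calculated from percentage inhibition of cell growth.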
In general terms: Tetrazolium assays rely on reduction of a dye to a coloured formazan, in cell work by metabolically active cells.

Assay [2] has as its system HepG2. Briefly: Antiproliferative activity against human HepG2 cells incubated for 48 hrs by MTT assay. Conditions: HepG2, 48 h. An outline of the steps: as §1
Assay [3] is described as follows: Antiproliferative activity against human CaSki cells incubated for 48 hrs by MTT assay. As to conditions: Ca-Ski. An outline of the steps: as §1

As for `COC1=C[C@@]2(C)C(=CC1=O)C=C[C@H]1[C@@H]3C[C@@H]4O[C@]5(CC[C@@H](C)CO5)[C@@H](C)[C@@H]4[C@@]3(C)CC[C@@H]12`, the IC50 in assay [1] is above 100 µM; in assay [2] it was 77.1 µM; in assay [3], 28.5 µM.
The like results for `CCOC1=C[C@@]2(C)C(=CC1=O)C=C[C@H]1[C@@H]3C[C@@H]4O[C@]5(CC[C@@H](C)CO5)[C@@H](C)[C@@H]4[C@@]3(C)CC[C@@H]12` were, in that order, above 100 µM, above 100 µM and above 100 µM.
On to `CCCOC1=C[C@@]2(C)C(=CC1=O)C=C[C@H]1[C@@H]3C[C@@H]4O[C@]5(CC[C@@H](C)CO5)[C@@H](C)[C@@H]4[C@@]3(C)CC[C@@H]12`, for which the IC50 in assay [1] was determined as 80.3 µM; in assay [2], 61.6 µM; in assay [3], 32.1 µM.
`CC(C)OC1=C[C@@]2(C)C(=CC1=O)C=C[C@H]1[C@@H]3C[C@@H]4O[C@]5(CC[C@@H](C)CO5)[C@@H](C)[C@@H]4[C@@]3(C)CC[C@@H]12`: the results for the IC50 in assay [1], in assay [2] and in assay [3] were above 100 µM, 61.3 µM and 29.3 µM, respectively.
The like results for `C#CCOC1=C[C@@]2(C)C(=CC1=O)C=C[C@H]1[C@@H]3C[C@@H]4O[C@]5(CC[C@@H](C)CO5)[C@@H](C)[C@@H]4[C@@]3(C)CC[C@@H]12` were, in that order, 57.4 µM, 90.7 µM and 23.2 µM.
For `CCCCOC1=C[C@@]2(C)C(=CC1=O)C=C[C@H]1[C@@H]3C[C@@H]4O[C@]5(CC[C@@H](C)CO5)[C@@H](C)[C@@H]4[C@@]3(C)CC[C@@H]12`, in that order: 71.6 µM, 85 µM and 39.5 µM.
For the compound `CC(C)COC1=C[C@@]2(C)C(=CC1=O)C=C[C@H]1[C@@H]3C[C@@H]4O[C@]5(CC[C@@H](C)CO5)[C@@H](C)[C@@H]4[C@@]3(C)CC[C@@H]12`, the half-inhibitory concentration (IC50) was above 100 µM in assay [1], 53.4 µM in assay [2] and 33.5 µM in assay [3].
`C[C@@H]1CC[C@@]2(OC1)O[C@H]1C[C@H]3[C@@H]4C=CC5=CC(=O)C(OCc6cn(-c7ccccc7)nn6)=C[C@]5(C)[C@H]4CC[C@]3(C)[C@H]1[C@@H]2C`: the IC50 in assay [1], in assay [2] and in assay [3] was above 100 µM throughout.
`C[C@@H]1CC[C@@]2(OC1)O[C@H]1C[C@H]3[C@@H]4C=CC5=CC(=O)C(OCc6cn(Cc7ccccc7)nn6)=C[C@]5(C)[C@H]4CC[C@]3(C)[C@H]1[C@@H]2C`: the figures for the IC50 in assay [1], in assay [2] and in assay [3] were above 100 µM, 53.4 µM and 10.9 µM, respectively.
For `COc1ccc(Cn2cc(COC3=C[C@@]4(C)C(=CC3=O)C=C[C@H]3[C@@H]5C[C@@H]6O[C@]7(CC[C@@H](C)CO7)[C@@H](C)[C@@H]6[C@@]5(C)CC[C@@H]34)nn2)cc1`, in that order: above 100 µM, 41.8 µM and 67 µM.
For `C[C@@H]1CC[C@@]2(OC1)O[C@H]1C[C@H]3[C@@H]4C=CC5=CC(=O)C(OCc6cn(Cc7ccc(CN=[N+]=[N-])cc7)nn6)=C[C@]5(C)[C@H]4CC[C@]3(C)[C@H]1[C@@H]2C`, in that order: above 100 µM, above 100 µM and above 100 µM.
The like results for `C[C@@H]1CC[C@@]2(OC1)O[C@H]1C[C@H]3[C@@H]4C=CC5=CC(=O)C(OCc6cn(Cc7ccc(Cn8cc(COC9=C[C@@]%10(C)C(=CC9=O)C=C[C@H]9[C@@H]%11C[C@@H]%12O[C@]%13(CC[C@@H](C)CO%13)[C@@H](C)[C@@H]%12[C@@]%11(C)CC[C@@H]9%10)nn8)cc7)nn6)=C[C@]5(C)[C@H]4CC[C@]3(C)[C@H]1[C@@H]2C` were, in that order, above 100 µM, above 100 µM and above 100 µM.
`CC(=O)Cn1cc(COC2=C[C@@]3(C)C(=CC2=O)C=C[C@H]2[C@@H]4C[C@@H]5O[C@]6(CC[C@@H](C)CO6)[C@@H](C)[C@@H]5[C@@]4(C)CC[C@@H]23)nn1`: the IC50 in assay [1] amounted to 48.1 µM; in assay [2], 40.2 µM; in assay [3] it was 11.8 µM.
For `CCOC(=O)Cn1cc(COC2=C[C@@]3(C)C(=CC2=O)C=C[C@H]2[C@@H]4C[C@@H]5O[C@]6(CC[C@@H](C)CO6)[C@@H](C)[C@@H]5[C@@]4(C)CC[C@@H]23)nn1`, in that order: above 100 µM, 44 µM and 68.9 µM.
The like results for `C[C@@H]1CC[C@@]2(OC1)O[C@H]1C[C@H]3[C@@H]4C=CC5=CC(=O)C(OCc6cn(CC#N)nn6)=C[C@]5(C)[C@H]4CC[C@]3(C)[C@H]1[C@@H]2C` were, in that order, above 100 µM, above 100 µM and above 100 µM.
The like results for `C[C@@H]1CC[C@@]2(OC1)O[C@H]1C[C@H]3[C@@H]4C=CC5=CC(=O)C(OCc6cn(CC(=O)c7ccccc7)nn6)=C[C@]5(C)[C@H]4CC[C@]3(C)[C@H]1[C@@H]2C` were, in that order, above 100 µM, 60.2 µM and 99 µM.
As for `COc1ccc(C(=O)Cn2cc(COC3=C[C@@]4(C)C(=CC3=O)C=C[C@H]3[C@@H]5C[C@@H]6O[C@]7(CC[C@@H](C)CO7)[C@@H](C)[C@@H]6[C@@]5(C)CC[C@@H]34)nn2)cc1`, the IC50 in assay [1], in assay [2] and in assay [3] was above 100 µM in each case.
With `Cc1ccc(C(=O)Cn2cc(COC3=C[C@@]4(C)C(=CC3=O)C=C[C@H]3[C@@H]5C[C@@H]6O[C@]7(CC[C@@H](C)CO7)[C@@H](C)[C@@H]6[C@@]5(C)CC[C@@H]34)nn2)cc1`, the IC50 is above 100 µM in assay [1], 76.1 µM in assay [2] and above 100 µM in assay [3].
For the compound `C[C@@H]1CC[C@@]2(OC1)O[C@H]1C[C@H]3[C@@H]4C=CC5=CC(=O)C(OCc6cn(CC(=O)c7ccc(O)cc7)nn6)=C[C@]5(C)[C@H]4CC[C@]3(C)[C@H]1[C@@H]2C`, the IC50 in assay [1] is above 100 µM; in assay [2] it was 52.8 µM; in assay [3], 98.7 µM.
As to `C[C@@H]1CC[C@@]2(OC1)O[C@H]1C[C@H]3[C@@H]4C=CC5=CC(=O)C(OCc6cn(CC(=O)c7cccc(O)c7)nn6)=C[C@]5(C)[C@H]4CC[C@]3(C)[C@H]1[C@@H]2C`, the IC50 in assay [1] is above 100 µM; in assay [2], 45.6 µM; in assay [3] it was 9.4 µM.
For `C[C@@H]1CC[C@@]2(OC1)O[C@H]1C[C@H]3[C@@H]4C=CC5=CC(=O)C(OCc6cn(CC(=O)c7ccc(Br)cc7)nn6)=C[C@]5(C)[C@H]4CC[C@]3(C)[C@H]1[C@@H]2C`, in that order: above 100 µM, 53.7 µM and above 100 µM.
The like results for `C[C@@H]1CC[C@@]2(OC1)O[C@H]1C[C@H]3[C@@H]4C=CC5=CC(=O)C(OCc6cn(CC(=O)c7cccc(Br)c7)nn6)=C[C@]5(C)[C@H]4CC[C@]3(C)[C@H]1[C@@H]2C` were, in that order, above 100 µM, 88.1 µM and above 100 µM.
